In publication PMC5710144 (Genes & Development, 2017):

Legend:
[1] = test system: BRWD2/PHIP CRL4 interaction; experiment: MS of Flag-BRWD2/PHIP purifications after inhibitor treatment; format: cell-based; conditions: MLN4924 1 µM, 5 h
How it was run: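 Flag-BRWD2/PHIP was purified from MNase-digested chromatin of HEK293 TRex cells expressing Flag-BRWD2/PHIP, with parental HEK293 TRex cells as the control. MLN4924 (1 µM) was added 5 h before harvest where indicated. Immunoprecipitated complexes were prepared for MS and analysed by MS.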

[2] = test system: CUL4A / DDB1 association with BRWD2/PHIP; format: cell-based; conditions: MLN4924 1 µM
How it was run: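 In HEK293 TRex cells expressing Flag-BRWD2/PHIP, MLN4924 (1 µM) was added 5 h before harvest. Flag purifications were made from MNase-digested chromatin. Inputs and immunoprecipitates were probed by immunoblot with antibodies to CUL4A, DDB1 and Flag-M2.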

## NS(=O)(=O)OC[C@@H]1C[C@@H](n2ccc3c(N[C@H]4CCc5ccccc54)ncnc32)C[C@@H]1O [MLN4924]
[1]
  BRWD2/PHIP association with CSN complex: disrupts BRWD2/PHIP association
  BRWD2/PHIP association with Nedd8-binding protein UBXD7 (UBXN7): disrupts BRWD2/PHIP association
  interaction with chromatin remodelers and histone-binding proteins (CHD4, PHF6, FACT): not altered
[2]; 5 h
  BRWD2/PHIP association with CUL4A and DDB1: still occurs
  CUL4A level / CUL4A interaction with BRWD2/PHIP: slightly reduced
[2]; added 5 h prior to harvesting, HEK293
  Nedd8 attachment to CUL4: blocks Nedd8 attachment to CUL4
